Data set [1] relates to MV4-11. The data set can be described thus: Anticancer activity against human MV4-11 cells assessed as reduction in cell proliferation after 48 hrs by WST-1 assay. It counts as functional, cell-based. The conditions noted are these: MV4-11, 48 h. The method in brief:
(§1)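 Cells were exposed to compound for 48 h and proliferation was measured from dose-response curves. NCM460 was tested at doses up to 20 µM. U-2 OS was also read in the 2.5-5.0 µM range. IC50 was calculated from the curves. Data are mean of quadruplicates ± SD from three independent trials.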
(In general: Tetrazolium assays rely on reduction of a dye to a coloured formazan, in cell work by metabolically active cells.)

For another data set, the system named is Jurkat E6.1. Nature of the data set: Anticancer activity against human Jurkat E6-1 cells assessed as reduction in cell proliferation after 48 hrs by WST-1 assay. It counts as functional, cell-based. The conditions noted are these: Jurkat E6.1, 48 h. In a few lines: as §1
Data set [2] in a line: Anticancer activity against human Saos2 cells assessed as reduction in cell proliferation after 48 hrs by WST-1 assay. It counts as functional, cell-based. The conditions noted are these: SAOS-2, 48 h. In a few lines:
as §1

Data set [3] deals with U2OS. Nature of the data set: Anticancer activity against human U2OS cells assessed as reduction in cell proliferation after 48 hrs by WST-1 assay. It counts as functional, cell-based. The method in brief:
as §1

The nature of data set [4]: Cytotoxicity against human NCM460 cells assessed as reduction in cell proliferation after 48 hrs by WST-1 assay. In kind it is cell-based. The conditions noted are these: NCM460, 48 h. In a few lines: as §1
For data set [5], the system named is U2OS. Nature of the data set: Anticancer activity against human U2OS cells assessed as reduction in cell proliferation at 2.5 to 5 uM after 48 hrs by WST-1 assay. It counts as functional. The arrangement: scale not given: the % may be the effect or the level left. In a few lines:
as §1

In a further data set the test system is SAOS-2. Nature of the data set: Induction of apoptosis in human Saos2 cells assessed as phosphatidylserine externalization at 0.01 and 5 uM after 48 hrs by AnnexinV/propidium iodide staining based Tali-image based cytometry. In kind it is functional, cell-based. The method in brief:
(§2)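 After 48 h treatment, phosphatidylserine externalization was detected with Annexin V–Alexa Fluor 488, and membrane-permeabilized (necrotic) cells were detected by propidium iodide uptake. Green and/or red populations were quantified by image-based cytometry. Signal above the control baseline was scored as apoptotic, necrotic, or both. Data are mean ± SD of three independent trials.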

The test system of data set [6] is MV4-11. The data set can be described thus: Induction of apoptosis in human MV4-11 cells assessed as phosphatidylserine externalization at 0.0075 and 5 uM after 48 hrs by AnnexinV/propidium iodide staining based Tali-image based cytometry. It counts as functional, cell-based. In a few lines:
as §2

Data set [7] is described as follows: Induction of apoptosis in human NCM460 cells assessed as phosphatidylserine externalization 0.1 and 20 uM after 48 hrs by AnnexinV/propidium iodide staining based Tali-image based cytometry. The conditions noted are these: ncm460, 48 h. It counts as cell-based. In a few lines: as §2
The target of data set [8] is T1, Tubulin (Sus scrofa) (UniProt P02554+P02550). Nature of the data set: Inhibition of porcine brain tubulin polymerization at 3 uM measured for 1 hr by spectrofluorometer analysis. In a few lines:
(§3)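 This was an in vitro tubulin polymerization assay monitored kinetically for 1 h against a DMSO vehicle control. Polymerization was read fluorometrically from incorporation of a fluorescent reporter, in relative fluorescence units. Data are mean of duplicates ± SEM of three independent trials, compared with control.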

For data set [9], the target named is T1, Tubulin (Sus scrofa). The data set can be described thus: Inhibition of porcine brain tubulin polymerization at 10 uM measured for 1 hr by spectrofluorometer analysis. The method in brief:
as §3

The subject of data set [10] is U2OS. Nature of the data set: Anticancer activity against human U2OS cells assessed as reduction in cell proliferation at 10 uM after 48 hrs by WST-1 assay. It counts as functional, cell-based. The method in brief: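 This was a blind single-concentration screen of a 600-compound library against U-2 OS osteosarcoma cells. Each compound was tested at 10 µM for 48 h, and reduced proliferation was flagged for follow-up.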

Among the data in ChEMBL document CHEMBL3585301 (Bioorg Med Chem Lett, 2014) are IC50, Activity and inhibition values, retold here.

Activity calls are given as the source filed them. No cut-off for these calls is given here. Bounds are passed on as bounds.

T1 sequence (P02550 whole entry, looked up): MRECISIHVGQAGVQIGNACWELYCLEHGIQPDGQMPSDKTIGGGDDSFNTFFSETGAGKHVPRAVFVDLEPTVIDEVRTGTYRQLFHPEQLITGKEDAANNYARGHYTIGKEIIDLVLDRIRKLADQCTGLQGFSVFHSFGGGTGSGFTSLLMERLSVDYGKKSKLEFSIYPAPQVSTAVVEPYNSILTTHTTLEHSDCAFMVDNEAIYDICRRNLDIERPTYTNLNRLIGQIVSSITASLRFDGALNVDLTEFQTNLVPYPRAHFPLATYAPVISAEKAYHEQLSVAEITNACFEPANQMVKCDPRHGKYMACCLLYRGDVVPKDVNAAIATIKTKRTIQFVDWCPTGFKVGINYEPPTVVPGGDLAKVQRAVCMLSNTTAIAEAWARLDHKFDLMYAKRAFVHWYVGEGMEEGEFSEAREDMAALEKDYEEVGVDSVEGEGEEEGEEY
T1 sequence (P02554 whole entry, looked up): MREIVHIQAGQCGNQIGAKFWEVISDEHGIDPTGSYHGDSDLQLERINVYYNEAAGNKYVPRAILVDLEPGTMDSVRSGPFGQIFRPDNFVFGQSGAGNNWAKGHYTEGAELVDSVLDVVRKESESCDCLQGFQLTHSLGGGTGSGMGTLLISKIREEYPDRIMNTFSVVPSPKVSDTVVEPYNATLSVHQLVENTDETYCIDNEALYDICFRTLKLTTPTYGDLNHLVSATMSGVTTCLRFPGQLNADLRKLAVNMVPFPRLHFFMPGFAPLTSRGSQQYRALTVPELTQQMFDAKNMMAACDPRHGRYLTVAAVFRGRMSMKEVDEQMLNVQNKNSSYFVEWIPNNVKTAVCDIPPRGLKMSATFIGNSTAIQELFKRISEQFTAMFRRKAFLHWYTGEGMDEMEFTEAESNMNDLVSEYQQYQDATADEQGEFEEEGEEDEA

The term IC50 denotes the concentration that inhibits the measured activity by half. On to `COc1ccc(-c2ccc(OC)c(OC)c2OC)cc1O`, for which the 50% inhibitory concentration (IC50) in the data set with MV4-11 [1] was 2760 nM; in the data set with Jurkat E6.1, 965 nM; in data set [2], 5430 nM; in the data set with U2OS [3], over 20000 nM; in data set [4] it was over 20000 nM. In addition, the Activity in the data set with U2OS [5] is given as 60%; in data set [7], “Non-toxic”. For the same compound, the result with SAOS-2 and in the data set on MV4-11 [6] was Active. Besides, on Tubulin (Sus scrofa) [8], the inhibition result is “inactive”. Besides, the inhibition entry on Tubulin (Sus scrofa) [9] and with U2OS [10] was “Active” throughout.

In the case of `COc1ccc(/C=C\c2cc(OC)c(OC)c(OC)c2)cc1O` [COMBRETASTATIN A4], the IC50 was 6.27 nM in the data set on MV4-11 [1]; 6.08 nM with Jurkat E6.1; 11.4 nM in [2]; 14.1 nM with U2OS [3]; over 20000 nM in [4]. Besides, the Activity with U2OS [5] was 30%; in [7] it was “Non-toxic”. Moreover, the outcome in the data set with SAOS-2 and with MV4-11 [6] was Active. Besides, the inhibition entry on Tubulin (Sus scrofa) [8] was “Active”.

Take `COc1cc(-c2ccc(OC)c(OC)c2OC)ccc1O`: the IC50 in the data set with MV4-11 [1] is 1250 nM; in the data set on Jurkat E6.1, 486 nM; in data set [2] it was 1770 nM; in the data set on U2OS [3] it was over 20000 nM; in data set [4] it was over 20000 nM. Besides, the values for the Activity (in the data set with U2OS [5]; in data set [7]) were 60% and “Non-toxic”, respectively. Further, the outcome in the data set with SAOS-2 and in the data set on MV4-11 [6] was Active. For the same compound, the inhibition entry on Tubulin (Sus scrofa) [8], on Tubulin (Sus scrofa) [9] and in the data set on U2OS [10] was “Active” each time.
